From ChEMBL document CHEMBL3739400, “Penicyclones A-E, Antibacterial Polyketides from the Deep-Sea-Derived Fungus Penicillium sp. F23-2” (J Nat Prod, 2015)
Values after ≈ are worked out from the molar mass of the structure shown.

Legend:
[1] = Cytotoxicity against human HCT116 cells assessed as reduction in cell viability by sulforhodamine B assay; assay type: functional, cell-based; conditions: HCT-116
HeLa = assay: Cytotoxicity against human HeLa cells assessed as reduction in cell viability by MTT assay; assay type: functional, cell-based
How it was run: (§1)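 Cytotoxicity was measured by MTT assay on HeLa (human cervical cancer) and BEL-7402 (human hepatocellular carcinoma) cell lines, with doxorubicin as the positive control.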

A549 = assay: Cytotoxicity against human A549 cells assessed as reduction in cell viability by sulforhodamine B assay; assay type: functional, cell-based
Staphylococcus aureus = assay: Antibacterial activity against Staphylococcus aureus ATCC 6538 assessed as growth inhibition after 24 hrs by broth microdilution method; assay type: functional; conditions: ATCC 6538, 24 h
How it was run: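 Broth microdilution assay against Staphylococcus aureus, with penicillin G as the positive control.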

[2] = Cytotoxicity against human Bel7402 cells assessed as reduction in cell viability by MTT assay; assay type: functional, cell-based; conditions: Bel-7402; how it was run: as §1
HEK293 = assay: Cytotoxicity against HEK293 cells assessed as reduction in cell viability by sulforhodamine B assay; assay type: cell-based; conditions: Homo sapiens

Row | Compound | IC50 [1] [µM] | IC50 (HeLa) [µM] | IC50 (A549) [µM] | MIC (Staphylococcus aureus) [µg/mL] | IC50 [2] [µM] | IC50 (HEK293) [µM]
1 | COC(=O)[C@H](C)CC[C@@]1(O)C(=O)C=C(C)[C@@H](O)[C@H]1O | > 50 | > 50 | > 50 | 0.9 (≈ 3.31 µM) | > 50 | > 50
2 | CC1=CC(=O)[C@](O)(CC[C@@H](C)C(=O)O)[C@H](O)[C@@H]1O | > 50 | > 50 | > 50 | 1 (≈ 3.87 µM) | > 50 | > 50
3 | CC1=CC(=O)[C@]2(C/C=C(\C)CCC(=O)O)O[C@@H]2[C@@H]1O | > 50 | > 50 | > 50 | 0.5 (≈ 1.88 µM) | > 50 | > 50
4 | CC1=CC(=O)[C@]2(CC/C(C)=C/CC(=O)O)O[C@@H]2[C@@H]1O | > 50 | > 50 | > 50 | 0.8 (≈ 3 µM) | > 50 | > 50
5 | CC1=CC(=O)[C@]2(CC[C@@H](C)C(=O)O2)[C@H](O)[C@@H]1O | > 50 | > 50 | > 50 | 0.3 (≈ 1.25 µM) | > 50 | > 50
